Published values pooled from the literature.
Protocols differ between the studies behind these lines.

| Compound | host | matrix | route | dose | setting | half-life |
| --- | --- | --- | --- | --- | --- | --- |
| CC(=O)O[C@@]12CO[C@@H]1C[C@H](O)[C@@]1(C)C(=O)[C@H](O)C3=C(C)[C@@H](OC(=O)[C@H](O)[C@@H](NC(=O)OC(C)(C)C)c4ccccc4)C[C@@](O)([C@@H](OC(=O)c4ccccc4)[C@H]21)C3(C)C | male Kunming mouse | lung | oral | 20 mg/kg |  | 36 min |
| O=[N+]([O-])c1ccc(-c2ccc(O)cc2)c2cccnc12 | male CD-1 mouse | plasma | intravenous | 1 mg/kg |  | 7.56 min |
| O=C(ONc1nc2nonc2nc1Nc1ccccc1F)c1ccc(OC(F)(F)F)cc1 | male C57BL/6 mouse | plasma | oral | 10 mg/kg |  | 15 to 27 min |
| CC(C(=O)Nc1c(F)cccc1F)N1CCN(c2ccccc2)CC1 (stereo not shown) | female C57BL/6 mouse | brain | intraperitoneal | 10 mg/kg |  | ~27 min |
| Nc1ncn([C@H]2C[C@H](O)[C@@H](CO)O2)c(=O)n1 | female C57BL/6 mouse | plasma | oral | 0.4 mg/kg |  | 54.6 min |
| CC(C)C[C@H](NC(=O)[C@@H]1COCCCCCC(=O)N2C[C@H](F)C[C@H]2C(=O)N1)C(=O)[C@@]1(C)CO1 | male BALB/c mouse | plasma | oral | 150 mg/kg |  | 47.4 min |
| COc1cc(C(=O)OCCCN2CCCN(CCCOC(=O)c3cc(OC)c(OC)c(OC)c3)CC2)cc(OC)c1OC | male CD-1 mouse | brain | subcutaneous |  |  | 50.4 min |
| CN1CCN(C(=O)[C@H](CCCN[C@@H]2C[C@H]2c2ccc(F)cc2)NC(=O)c2ccc(-n3ccnn3)cc2)CC1 | CD-1 mouse | plasma | oral | 10 mg/kg |  | 299 min |
| COc1cc2c(NC3CCN(CCCC(=O)NCCCCCCCCCCCC(=O)N[C@H](C(=O)N4C[C@H](O)C[C@H]4C(=O)NCc4ccc(-c5scnc5C)cc4)C(C)(C)C)CC3)nc(N3CCC(F)(F)CC3)nc2cc1OCCCN1CCCC1 | male C57BL/6 mouse | plasma | intraperitoneal | 50 mg/kg | single dose | 90 min |
| FC(F)(F)c1nc2c(-c3cc(Cl)cc(Cl)c3)ccnc2[nH]1 | male C57BL/6 mouse | plasma | oral | 10 mg/kg |  | > 900 min |
| CC1=NN(/C(=N/c2nnc(C)s2)Nc2ccc(C)c(C)c2)C(c2cc(F)c(F)c(F)c2)S1 (stereo not shown) | male CD-1 mouse | plasma | oral | 30 mg/kg |  | 131 min |
| CCN1CCN(Cc2ccc(NC(=O)c3ccc(C)c(NC(=O)c4cncc(-c5cccs5)c4)c3)cc2C(F)(F)F)CC1 | mouse | plasma | intraperitoneal | 15 mg/kg | single dose | 145 min |
| CCOc1ccc(N(C)S(=O)(=O)c2cc(Cl)sc2C(=O)Nc2cc(Cl)cc(C(=O)O)c2)cc1OC | male C57BL/6 mouse | plasma | intraperitoneal | 10 mg/kg |  | 28.1 min |
